Measured values from ChEMBL document CHEMBL4130631, “Identification of the Histidine Residue in Vitamin D Receptor That Covalently Binds to Electrophilic Ligands” (J Med Chem, 2018).
Activity calls are given as the source filed them. No cut-off for these calls is given here.

Legend:
Vitamin D3 receptor = molecular target: T1, Vitamin D3 receptor (Homo sapiens, UniProt P11473); experiment: Displacement of [3H]-1,25D3 from C-terminal GST-tagged human recombinant VDR LBD expressed in Escherichia coli BL21 (DE3) after 16 hrs by radioligand binding assay
T1 sequence (P11473 whole entry): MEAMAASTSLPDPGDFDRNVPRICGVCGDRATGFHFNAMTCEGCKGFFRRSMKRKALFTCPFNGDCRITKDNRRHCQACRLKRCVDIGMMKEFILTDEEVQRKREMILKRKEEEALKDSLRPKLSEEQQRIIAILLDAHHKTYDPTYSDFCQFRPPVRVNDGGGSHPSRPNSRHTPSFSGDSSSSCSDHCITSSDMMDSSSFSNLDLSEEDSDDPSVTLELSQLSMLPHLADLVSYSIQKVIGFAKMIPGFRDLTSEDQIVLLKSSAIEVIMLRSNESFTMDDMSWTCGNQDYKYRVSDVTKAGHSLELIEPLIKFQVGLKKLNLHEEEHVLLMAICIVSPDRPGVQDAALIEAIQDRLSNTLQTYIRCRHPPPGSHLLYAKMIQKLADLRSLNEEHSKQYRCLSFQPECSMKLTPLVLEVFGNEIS

[1] = molecular target: T2, Vitamin D3 receptor (Homo sapiens) (UniProt P11473); experiment: Displacement of [3H]-1,25D3 from C-terminal GST-tagged human recombinant VDR LBD expressed in Escherichia coli BL21 (DE3) after 16 hrs by radioligand binding assay relative to 1,25D3
T2 sequence (whole entry): T1 sequence (P11473 whole entry)
Summary of the method: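 Competitive binding against [3H]-1,25D3 using human VDR-LBD expressed as C-terminal GST fusion from pGEX-VDR in E. coli BL21; IC50 derived.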

[2] = molecular target: T2, Vitamin D3 receptor (Homo sapiens); experiment: Agonist activity at human full-length VDR expressed in African green monkey COS7 cells by osteopontin luciferase reporter gene assay; type: cell-based
Summary of the method: (§1)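 Dual luciferase reporter in Cos7 or HEK293 cells cotransfected with full-length human VDR plasmid (pCMX-hVDR), reporter carrying three copies of osteopontin VDRE (SPPx3-TK-Luc) and sea pansy luciferase control (pRL-CMV). Activity normalized to 1,25D3 set as 1: 10−8 M in Cos7, 10−9 M in HEK293.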

[3] = molecular target: T2, Vitamin D3 receptor (Homo sapiens); experiment: Agonist activity at human full-length VDR expressed in HEK293 cells by osteopontin luciferase reporter gene assay; type: cell-based; summary of the method: as §1
[4] = molecular target: T3, Vitamin D3 receptor (Rattus norvegicus) (UniProt P13053); experiment: Covalent binding affinity to rat VDR LBD (116 to 423 residues, 165-211 residues) at 5 equivalents by ESI-MS analysis
T3 sequence (whole entry): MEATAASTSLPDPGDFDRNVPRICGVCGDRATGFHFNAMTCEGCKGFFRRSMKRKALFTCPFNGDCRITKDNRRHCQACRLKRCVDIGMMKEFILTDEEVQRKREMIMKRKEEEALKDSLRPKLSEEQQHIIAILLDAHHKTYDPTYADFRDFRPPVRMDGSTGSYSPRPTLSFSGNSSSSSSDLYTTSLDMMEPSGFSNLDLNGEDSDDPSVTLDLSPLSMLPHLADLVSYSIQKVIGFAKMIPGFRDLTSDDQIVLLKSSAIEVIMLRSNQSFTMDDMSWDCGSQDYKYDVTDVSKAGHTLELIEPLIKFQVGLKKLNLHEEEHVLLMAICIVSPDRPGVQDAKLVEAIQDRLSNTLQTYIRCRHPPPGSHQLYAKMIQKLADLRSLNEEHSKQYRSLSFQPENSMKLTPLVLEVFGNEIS
Summary of the method: (§2)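 Rat VDR-LBD (residues 116−423, Δ165−211) concentrated in 50 mM ammonium acetate pH 6.5, 10 μM, incubated with 5 equiv ligand at room temperature. Samples sampled over time (up to 6 h, or 24 h), infused at 30 μL/min, analysed by positive-ion ESI-MS, m/z 100−4000. Spectra deconvoluted to unmodified versus ligand-adduct protein mass peaks.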

[5] = molecular target: T3, Vitamin D3 receptor (Rattus norvegicus); experiment: Covalent binding affinity to rat VDR LBD (116 to 423 residues, 165-211 residues) at 2 equivalents after 24 hrs by ESI-MS analysis
[6] = molecular target: T3, Vitamin D3 receptor (Rattus norvegicus); experiment: Irreversible covalent binding affinity to rat VDR LBD (116 to 423 residues, 165-211 residues) at 2 equivalents after 24 hrs followed by compound wash out and subsequent addition of 10 equivalents of 1,25D3 and measured after 24 hrs by ESI-MS analysis
Summary of the method: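 Rat VDR-LBD (Δ165−211) incubated with ligand for 24 h; covalent adduct confirmed by ESI-MS, then buffer exchanged to ligand-free buffer and 10 equiv 1,25D3 added. Positive-ion ESI-MS read for retained modified versus exchanged protein peaks.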

[7] = molecular target: T3, Vitamin D3 receptor (Rattus norvegicus); experiment: Covalent binding affinity to rat VDR LBD (116 to 423 residues, 165-211 residues) assessed as covalently modified protein level at 5 equivalents by ESI-MS analysis; settings: TDE = time-dependent effect; summary of the method: as §2
[8] = molecular target: T3, Vitamin D3 receptor (Rattus norvegicus); experiment: Covalent binding affinity to rat VDR LBD (116 to 423 residues, 165-211 residues) assessed as time duration for complete covalent bond formation with protein at 5 equivalents by ESI-MS analysis; summary of the method: as §2
[9] = molecular target: T3, Vitamin D3 receptor (Rattus norvegicus); experiment: Covalent binding affinity to rat VDR LBD (116 to 423 residues, 165-211 residues) at 5 equivalents after 30 hrs by ESI-MS analysis

| Compound | IC50 (Vitamin D3 receptor) [nM] | Ratio IC50 [1] | Activity [2] | Activity [3] | Activity [4] | Activity [5] | Activity [6] | Activity [7] | TIME [8] [h] | Activity [9] |
| --- | --- | --- | --- | --- | --- | --- | --- | --- | --- | --- |
| C=C1[C@H](O)CC(=C/C=C2\CCC[C@]3(C)[C@@H]([C@H](C)CCC(=O)/C=C/C)CC[C@@H]23)C[C@H]1O | 1.8 | 0.034 | Active | Active | Active | Active | Active | Tde | 3 | – |
| C=CC(=O)CC[C@@H](C)[C@H]1CC[C@H]2/C(=C/C=C3C[C@@H](O)C(=C)[C@H](O)C3)CCC[C@]12C | 1.1 | 0.055 | Active | Active | Active | Active | Active | Tde | 1.5 | – |
| C=C1[C@H](O)CC(=C/C=C2\CCC[C@]3(C)[C@@H]([C@H](C)C(=O)/C=C/C=C/C)CC[C@@H]23)C[C@H]1O | 2.3 | 0.022 | Active | Active | – | – | – | – | – | Active |
